Screening results from PubChem BioAssay.
RGS4 act = RGS4 potentiation or activation; B-score at 10 µM; HEK293 M3R/inducible RGS4, carbachol calcium flux Fluo4; active compounds read low; 0.92% of 310,000 active;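 active = B-score of the integrated calcium signal more than 4 SD below the library mean, with starting fluorescence not abnormally high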;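 also: negative B-score means reduced calcium response which marks RGS4 activation or potentiation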
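test system = HEK293 cells with stable M3R and inducible RGS4 | schedule = recording 10 s baseline at 1 Hz, 100 s post-agonist | technique = Fluo4-AM (2 µM) calcium-flux fluorescence, kinetic read | measure = Agonist-evoked peak-minus-minimum fluorescence over baseline, integrated ratio, B score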
RGS4 block = human RGS4 inhibition. P49798. HEK293 M3R/RGS4 inducible, Fluo-4 calcium flux; active compounds read high; triggered by carbachol at its EC20. B-score at 10 µM. 0.45% of 310,000 active. AID 463165;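 active = B-score, a plate-corrected calcium signal, over three deviations above library mean, with baseline fluorescence within five deviations of library mean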;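 also: RGS4 expression induced by doxycycline in cells with stable M3 receptor; B-score is computed from the integrated fluorescence ratio over baseline after carbachol; higher B-score means a larger calcium signal and so more RGS4 inhibition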
Target sequence (P49798 whole entry, looked up): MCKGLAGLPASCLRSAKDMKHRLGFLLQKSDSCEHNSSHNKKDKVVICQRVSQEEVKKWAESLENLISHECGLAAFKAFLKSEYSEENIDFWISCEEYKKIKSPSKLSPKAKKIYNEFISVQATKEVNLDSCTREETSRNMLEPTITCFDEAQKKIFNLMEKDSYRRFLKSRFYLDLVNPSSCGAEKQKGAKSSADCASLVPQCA
MrgX1 PAM = human MrgX1 positive allosteric modulation, primary screen. B-score at 10 µM. AID 588675. Q96LB2. 0.63% of 310,000 active. MrgX1-HEK293, Fluo-4 calcium flux, FDSS; active compounds read high;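 active = plate-corrected calcium response at least 3 library SD above typical, normal starting fluorescence, not activating the receptor alone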;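 also: compound read alongside a low EC10 to EC30 dose of BAM8-22 agonist; peak minus trough fluorescence over baseline measured at the second addition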
Target sequence (Q96LB2 whole entry, looked up): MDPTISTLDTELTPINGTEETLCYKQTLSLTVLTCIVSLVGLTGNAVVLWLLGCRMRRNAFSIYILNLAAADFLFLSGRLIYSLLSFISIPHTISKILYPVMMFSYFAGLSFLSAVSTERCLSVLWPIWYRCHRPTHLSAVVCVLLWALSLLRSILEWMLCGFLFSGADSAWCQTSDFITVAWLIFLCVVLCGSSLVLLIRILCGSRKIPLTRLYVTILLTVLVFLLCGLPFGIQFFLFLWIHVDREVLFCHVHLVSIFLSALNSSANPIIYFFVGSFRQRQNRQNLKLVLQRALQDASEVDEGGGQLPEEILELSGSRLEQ
MrgX1 agonist = human MrgX1 receptor agonism, primary screen; Q96LB2; MrgX1-HEK293 cells, Fluo-4 calcium fluorescence, agonist mode; active compounds read high; B-score at 10 µM; 0.44% of 310,000 active; AID 588627;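 active = calcium response B-score plate-corrected fluorescence ratio at least 3 library SD, with starting fluorescence B-score inside 5 SD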
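Test system: Stable human MrgX1 HEK293 cell line | Schedule: Overnight plating before 1 h dye loading | Read-out basis: Baseline-normalised fluorescence change ratio, B-scored | Detection: Kinetic calcium dye fluorescence, Fluo-4 NW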
MrgX1 antagonist = antagonists of human MrgX1 receptor; Q96LB2; MRGX1-HEK293 calcium flux, Fluo-4, BAM8-22 antagonism; active compounds read low; B-score at 10 µM; 1.3% of 310,000 active; AID 588676;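 active = calcium-response B-score plate-corrected more than 3 library SD below zero, starting fluorescence within 5 deviations, no agonist response on first addition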;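 also: peak minus trough fluorescence over baseline after final BAM8-22 challenge near maximal dose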
MrgX1 allo conf = reconfirmed allosteric activator of human MrgX1 receptor; AID 602413; shares compounds with MrgX1 PAM; 13% of 1,200 active; activation (ratio percentage), % at 10 µM; MrgX1-HEK293, Fluo-4 calcium fluorescence, FDSS;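 active = ratio at least 3 SD above the weak peptide control, stable starting fluorescence, no direct agonism earlier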;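 also: compound followed by low BAM8-22 agonist challenge near EC20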
MrgX1 ant reconf = confirmation of human MrgX1 receptor antagonists; 19% of 2,300 active; remaining BAM8-22 calcium response % of control (active compounds read low), % at 10 µM; shares compounds with MrgX1 antagonist; MrgX1-HEK293, BAM8-22 calcium flux, Fluo-4; active compounds read low;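 active = remaining agonist calcium response no higher than 100% minus 3 SD of agonist-only control wells, with starting fluorescence near control levels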;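 also: agonist BAM8-22 given at a near maximal EC90 to ECmax level; peak minus minimum fluorescence divided by baseline after agonist addition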
HEK293 Ca flux = counter-screen for MrgX1 antagonists: effect in parental HEK293 cells | Fluo-4 calcium fluorescence, FDSS | fluorescence ratio F(max-min)/F0 at 10 µM | AID 624111 | shares compounds with MrgX1 antagonist | 2% of 4,000 active;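 active = duplicate-averaged calcium fluorescence ratio at least three times the standard deviation of buffer wells, a nonspecific response in parental cells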
HEK293 Ca counter = counter-screen for MrgX1 allosteric activators: effect in parental HEK293 cells | shares compounds with MrgX1 antagonist | parental HEK293 calcium flux, Fluo-4 fluorescence ratio; active compounds read high | 0.4% of 4,000 active | fluorescence ratio F(max-min)/F0 at 10 µM | AID 624114;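 active = calcium fluorescence ratio, averaged over duplicates, at least 3 SD of the buffer-well ratio, meaning a nonspecific response in receptor-free cells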;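 also: untransfected parental HEK293 lacking MrgX1 used as counterscreen for MrgX1 allosteric activators; fluorescence change taken during the second addition on a kinetic imager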
HEK293 Ca cntr2 = MrgX1 activator counter-screen hit in parental HEK293 cells; shares compounds with MrgX1 antagonist; Fluo-4 calcium fluorescence (FDSS); active compounds read high; fluorescence ratio F(max-min)/F0 at 10 µM; 8.7% of 4,000 active; AID 624115;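 active = calcium fluorescence ratio at least three times the spread of buffer wells, meaning a non-specific response in parental cells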
Hits are given with their value; – = inactive; · = not tested or not shown. Hits are enriched below; roughly 3.5% of the tested compounds scored in any of these assays.

SMILES	RGS4 act	RGS4 block	MrgX1 PAM	MrgX1 agonist	MrgX1 antagonist	MrgX1 allo conf	HEK293 Ca flux	HEK293 Ca counter	HEK293 Ca cntr2	others
CCOc1ccccc1N(CC(=O)NC1CCCCC1)S(=O)(=O)c1ccc(C)cc1	–	–	9.19	–	–	–	–	–	–
c1cncc(CSc2nnc(-c3cccnc3)n2Cc2ccco2)c1	–	–	·	·	·	·	·	·	·
CC(CCc1ccccc1)NC(=S)NC(=O)c1ccco1 (stereo not drawn)	–	–	14	–	–	–	–	–	–
O=C(Nc1ccc([N+](=O)[O-])cc1)c1cc(Cl)sc1Cl	–	–	–	–	–	·	·	·	·
CCOc1ncccc1C(=O)NCc1ccc(C)cc1	–	–	7.2	–	–	–	–	–	–
Cc1ccc(-c2ccc(C(=O)NCCCNC(=O)c3cnccn3)o2)cc1Cl	–	–	18	–	–	13%	–	–	–
O=C(NC(=S)Nc1cc(S(=O)(=O)N2CCOCC2)ccc1N1CCOCC1)C1CCCC1	–	–	7.1	–	–	6.4%	–	–	–
COn1c(SC2CCCCC2)nc2ccccc2c1=O	–	–	29	–	–	49%	–	–	–
COc1cccc(NC(=O)c2c(C)nn(-c3ccccc3)c2Cl)c1	–	–	–	–	–	·	·	·	·
COc1ccccc1/C=C/C1C(C(=O)OCC(C)C)=C(C)N=C2SCCC(=O)N21 (stereo not drawn)	–	–	–	–	–	·	·	·	·
O=C(CCc1nnc(C2CCCCC2)o1)N1CCN(C2CCCCC2)CC1	–	–	–	–	–	·	·	·	·
COc1ccc(CC(=O)N2CCC(c3ccccc3)C2)cc1 (stereo not drawn)	–	–	7.99	–	–	–	–	–	–
CC(C)(C)c1ccc(C2=CC(c3ccccc3)n3ncnc3N2)cc1 (stereo not drawn)	–	–	9.3	–	–	–	–	–	57
c1ccc(CCN2CCN=C2Nc2ccccc2)cc1	–	–	–	–	–	·	·	·	·
COc1cc(NS(=O)(=O)c2ccc(NC(C)=O)cc2)nc(OC)n1	–	–	–	–	–	·	·	·	·
COC(=O)c1ccccc1NC(=O)COC(=O)C1CCCCC1	–	–	8.3	–	–	–	–	–	–
Cc1cc(S(=O)(=O)N2CCCCC2CCNC(=O)C(=O)NCC2CCCO2)ccc1F (stereo not drawn)	–	–	–	–	–	·	·	·	·
COc1ccc(CC(=O)N(c2ccccc2)c2nc(C)cs2)cc1	–	–	11	–	–	–	–	–	–
CCc1ccc(NC(=O)CSc2nc(=O)n(CCN(C)C)c3c2CCCC3)cc1	–	–	–	–	–	·	·	·	·
Cc1ccc(S(=O)(=O)N2[C@@H](c3cccc(Cl)c3)C(C(=O)O)=CC[C@H]2c2ccc(Cl)cc2)cc1	·	·	–	–	–	·	·	·	·
COc1cccc(/C=N\NC(C)=O)c1OC/C=C/c1ccccc1	–	–	–	–	–	·	·	·	·
Cc1ccccc1Nc1nc(N)nc(CN2CCN(Cc3ccc4c(c3)OCO4)CC2)n1	–	–	8	–	–	–	–	–	–
O=C(CSc1nnc(CNC(=O)c2c(F)cccc2F)o1)c1ccccc1	–	–	–	–	–	·	·	·	·
CCCCC(=O)Nc1ccc(C(=O)NNC(=S)NC(=O)c2ccccc2[N+](=O)[O-])cc1	–	–	–	–	–	·	·	·	·
Cc1ccn2c(=O)c(C(=O)NC3CCCCC3C)c(O)nc2c1 (stereo not drawn)	–	–	9.32	–	–	–	–	–	–
SMILES	RGS4 act	RGS4 block	MrgX1 PAM	MrgX1 agonist	MrgX1 antagonist	MrgX1 allo conf	HEK293 Ca flux	HEK293 Ca counter	HEK293 Ca cntr2	others
O=C(O)c1ccccc1C(=O)Nc1cccc([N+](=O)[O-])c1	–	–	–	–	–	·	·	·	·
Cc1cccnc1NC(=O)CN1C(=O)NC(C)(c2ccc3ccccc3c2)C1=O (stereo not drawn)	–	–	–	–	–	·	·	·	·
COc1ccccc1NC(=O)c1ccc(NS(=O)(=O)c2ccc(F)c(F)c2F)cc1	–	–	36	–	–	28%	–	–	–
COc1cc(OC)c(C(=O)NCCCn2ccnc2)cc1OC	–	–	6.5	–	–	–	–	–	–
CCOc1ccc(/C=C2\SC(=S)N(C(C(=O)O)c3ccccc3)C2=O)cc1OC (stereo not drawn)	–	–	–	–	–	·	·	·	·
COc1ccc(CCNS(=O)(=O)c2ccc3c(c2)NC(=O)CO3)cc1OC	–	–	33	–	–	–	–	–	–
Cc1ccc(-n2nc(-c3ccco3)cc2C(=O)O)cc1	–	–	25	–	–	5.6%	–	–	–
COc1cccc(NC(=O)CCS(=O)(=O)c2ccc3c(c2)oc(=O)n3C)c1	–	–	–	–	–	·	·	·	·
COc1nccc(NCc2ccccc2)c1C#N	–	–	–	–	–	·	·	·	·
CC(=O)Nc1cccc(NC(=O)Nc2cccc(Cl)c2C)c1	–	–	–	–	-5.5	·	–	–	–	MrgX1 ant reconf=–
COc1ccc(N2CCN(C(=O)c3cccc(Br)c3)CC2)c([N+](=O)[O-])c1	–	–	–	–	–	·	·	·	·
Cc1ccc(OCc2n[nH]c(=S)n2-c2ccc(Br)cc2)cc1	–	–	7.6	–	–	–	–	–	–
COc1ccc(N2C(=O)CSC2c2ccccc2)cc1 (stereo not drawn)	–	–	–	–	–	·	·	·	·
Nc1cc(Nc2ccc(Br)cc2)nc(N)n1	–	–	7.5	–	-8.6	–	–	–	–	MrgX1 ant reconf=–
CC(C)c1ccc(NC(=O)CNS(=O)(=O)c2ccc(F)cc2)cc1	–	–	–	–	–	·	·	·	·
O=C(COc1ccccc1F)NC12CC3CC(CC(C3)C1)C2	–	–	6.6	–	–	–	–	–	–
CN1CCc2c(OCC(=O)N3CCC(Cc4ccccc4)CC3)cccc2C1=O	–	–	9.8	–	–	–	–	–	–
CC(=O)Nc1ccc(NC(=O)c2ccccc2CCc2ccccc2)cc1	–	–	15	–	–	–	–	–	–
C=C(C)COc1ccc(-c2[nH]ncc2-c2ccccc2OC)c(O)c1	–	–	17.7	–	–	–	–	–	–
CCN(C(=O)CSc1nncn1-c1ccccc1)C1CCS(=O)(=O)C1 (stereo not drawn)	–	–	–	–	–	·	·	·	·
